Experimental data published in ChEMBL document CHEMBL2086343, “Design, synthesis and antibacterial activity of minor groove binders: the role of non-cationic tail groups” (Eur J Med Chem, 2012).
≈ marks a conversion by molar mass, not a printed value. Calls of active or inactive are those of the source. The calls are words filed in the database; no cut-off is given here.

Tests used:
hERG (KCNH2) = hERG (KCNH2) (Homo sapiens, UniProt Q12809); experiment: Displacement of [3H]astemizole from human hERG transfected in HEK293 cells at 10 uM after 1 hr by scintillation counter; assay type: cell-based; conditions: HEK293 cells transfected with human hERG, probe [3H]astemizole
Sequence of hERG (KCNH2) (Q12809 whole entry): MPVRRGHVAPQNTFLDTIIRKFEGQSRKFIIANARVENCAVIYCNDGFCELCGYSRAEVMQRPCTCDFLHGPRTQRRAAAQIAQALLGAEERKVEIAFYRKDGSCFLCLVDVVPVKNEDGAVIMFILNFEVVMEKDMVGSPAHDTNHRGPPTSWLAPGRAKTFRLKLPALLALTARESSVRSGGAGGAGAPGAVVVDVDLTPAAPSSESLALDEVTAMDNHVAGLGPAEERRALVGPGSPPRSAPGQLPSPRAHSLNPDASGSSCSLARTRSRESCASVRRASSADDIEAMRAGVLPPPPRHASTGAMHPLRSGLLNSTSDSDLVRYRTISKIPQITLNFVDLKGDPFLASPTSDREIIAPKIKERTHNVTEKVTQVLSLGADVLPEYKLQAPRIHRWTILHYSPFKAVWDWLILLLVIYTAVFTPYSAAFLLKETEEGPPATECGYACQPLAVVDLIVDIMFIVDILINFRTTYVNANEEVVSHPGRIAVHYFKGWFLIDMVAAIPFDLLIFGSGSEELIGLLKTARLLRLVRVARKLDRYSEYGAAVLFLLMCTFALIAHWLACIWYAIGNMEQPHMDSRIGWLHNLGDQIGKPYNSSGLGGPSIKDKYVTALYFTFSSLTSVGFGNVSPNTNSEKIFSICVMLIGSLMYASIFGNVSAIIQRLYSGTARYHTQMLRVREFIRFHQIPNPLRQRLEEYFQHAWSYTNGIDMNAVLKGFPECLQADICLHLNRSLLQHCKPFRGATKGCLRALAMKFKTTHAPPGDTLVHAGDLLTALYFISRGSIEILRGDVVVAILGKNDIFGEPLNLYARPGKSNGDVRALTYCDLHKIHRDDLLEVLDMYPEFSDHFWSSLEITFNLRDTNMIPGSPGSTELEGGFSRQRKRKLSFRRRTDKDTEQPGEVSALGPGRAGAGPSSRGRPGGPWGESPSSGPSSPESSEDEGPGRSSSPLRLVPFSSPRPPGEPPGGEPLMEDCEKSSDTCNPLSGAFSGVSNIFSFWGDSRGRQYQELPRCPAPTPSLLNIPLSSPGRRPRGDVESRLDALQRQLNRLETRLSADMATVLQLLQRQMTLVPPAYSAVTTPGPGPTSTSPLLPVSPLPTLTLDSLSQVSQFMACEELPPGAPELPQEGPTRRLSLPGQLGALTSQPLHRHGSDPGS
Method in brief: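 Membranes came from hERG-transfected HEK293 cells (grown at 37 °C, 5% CO₂), homogenised and spun at 200,000 g. About 200,000 cells per tube were incubated 1 h at 30 °C with 0.5 nM [³H]astemizole and compound at 10 µM in HEPES pH 7.4 buffer. Non-specific binding was set with 10 µM unlabelled astemizole. Samples were filtered (GF/B) and counted by scintillation. Triplicates, n = 3.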

Staphylococcus aureus = experiment: Antibacterial activity against Staphylococcus aureus; assay type: functional
Nucleic Acid [1] = experiment: Binding affinity to HexRev DNA at <10 uM after 30 mins by DNase 1 footprinting assay; assay type: nucleic-acid assay
Method in brief: (§1)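 DNase I footprinting used 3'-end radiolabelled DNA (<10 nM) in 10 mM Tris-HCl pH 7.5 with 0.1 mM EDTA. It was incubated with ligand for at least 30 min at room temperature, then digested 1 min with about 0.01 units/mL DNase I (with NaCl, MgCl₂, MnCl₂). Fragments were resolved on 8% denaturing polyacrylamide/8 M urea gels and read by phosphorimaging.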

Nucleic Acid [2] = experiment: Binding affinity to HexB DNA at <10 uM after 30 mins by DNase 1 footprinting assay; assay type: nucleic-acid assay
Nucleic Acid [3] = experiment: Binding affinity to HexA DNA at <10 uM after 30 mins by DNase 1 footprinting assay; assay type: nucleic-acid assay; method in brief: as §1
Nucleic Acid [4] = experiment: Binding affinity to 5'GCGATATATGCG3' DNA sequence assessed as change in melting temperature by thermal denaturation assay; assay type: nucleic-acid assay
Method in brief: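 Oligonucleotide and its complement at 6×10^-6 M, mixed with MGB at the chosen ratio, in 10 mM PBS pH 7.4 with 50 mM NaCl. Heated 10→80 °C and cooled 80→10 °C at 0.5 °C/min. Absorbance was read at 260 nm, and Tm was taken from the derivative maxima.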

Row | MIC (Staphylococcus aureus) | Compound | inhibition at 1 h, 10 µM (hERG (KCNH2)) [%] | other results
1 | 6.25 µM (≈ 3.82 µg/mL) | COc1ccc(/C=C/c2ccc(C(=O)Nc3cc(C(=O)Nc4cc(C(=O)NCCN5CCOCC5)n(C)c4)n(C)c3)cn2)cc1 | 58 | –
2 | inactive | COc1ccc(/C=C/c2ccc(C(=O)Nc3cc(C(=O)Nc4cc(C(=O)NCCO)n(C)c4)n(C)c3)cn2)cc1 | – | –
3 | 0.12 µM (≈ 0.0758 µg/mL) | Cn1cc(NC(=O)c2cc(NC(=O)c3ccc(/C=C/c4cnc5ccccc5c4)cc3)cn2C)cc1C(=O)NCCN1CCOCC1 [MGB-BP-3] | 65 | –
4 | inactive | COc1ccc(/C=C/c2ccc(C(=O)Nc3cc(C(=O)Nc4cc(C(=O)NCCNC(=N)N)n(C)c4)n(C)c3)cn2)cc1 | – | –
5 | 31 µM (≈ 19.9 µg/mL) | CN/C(=C\[N+](=O)[O-])NCCNC(=O)c1cc(NC(=O)c2cc(NC(=O)c3ccc(/C=C/c4ccc(OC)cc4)nc3)cn2C)cn1C | – | –
6 | 2 µM (≈ 1.22 µg/mL) | COc1cccc(/C=C/c2ccc(C(=O)Nc3cc(C(=O)Nc4cc(C(=O)NCCN5CCOCC5)n(C)c4)n(C)c3)cc2)c1 | 65 | –
7 | inactive | COc1ccc(/C=C/c2ccc(C(=O)Nc3cc(C(=O)Nc4cc(C(=O)NCCOC(C)=O)n(C)c4)n(C)c3)cn2)cc1 | – | –

Second part, the compound before the results:

Row | Compound | MIC (Staphylococcus aureus) | inhibition at 1 h, 10 µM (hERG (KCNH2)) [%] | other results
8 | Cn1cc(NC(=O)c2cc(NC(=O)c3ccc(/C=C/c4cnc5ccccc5c4)cc3)cn2C)cc1C(=O)NCCN | inactive | 55 | –
9 | Cn1cc(NC(=O)c2cc(NC(=O)c3ccc(/C=C/c4cnc5ccccc5c4)cc3)cn2C)cc1C(=O)NCCNC(=N)N | 7.8 µM (≈ 4.71 µg/mL) | – | Activity (Nucleic Acid [1]): Active; Activity (Nucleic Acid [2]): Active; Activity (Nucleic Acid [3]): Active; ΔTm (Nucleic Acid [4]): 29 °C
10 | Cn1cc(NC(=O)c2cc(NC(=O)c3ccc(/C=C/c4cnc5ccccc5c4)cc3)cn2C)cc1C(=O)NCCNC(=O)C(F)(F)F | 12.5 µM (≈ 8.22 µg/mL) | 24 | –
11 | COc1cccc(/C=C/c2ccc(C(=O)Nc3cc(C(=O)Nc4cc(C(=O)NCCNC(=O)OC(C)(C)C)n(C)c4)n(C)c3)cc2)c1 | inactive | 36 | –
12 | COc1cccc(/C=C/c2ccc(C(=O)Nc3cc(C(=O)Nc4cc(C(=O)NCCNC(=N)N)n(C)c4)n(C)c3)cc2)c1 | 25 µM (≈ 14.6 µg/mL) | 69 | –
13 | CN/C(=N\C#N)NCCNC(=O)c1cc(NC(=O)c2cc(NC(=O)c3ccc(/C=C/c4cccc(OC)c4)cc3)cn2C)cn1C | inactive | 58 | –
14 | CN/C(=N\C#N)NCCNC(=O)c1cc(NC(=O)c2cc(NC(=O)c3ccc(/C=C/c4cnc5ccccc5c4)cc3)cn2C)cn1C | inactive | 54 | –
15 | COc1cccc(/C=C/c2ccc(C(=O)Nc3cc(C(=O)Nc4cc(C(=O)NCCOC(C)=O)n(C)c4)n(C)c3)cc2)c1 | inactive | – | –
16 | CN/C(=C\[N+](=O)[O-])NCCNC(=O)c1cc(NC(=O)c2cc(NC(=O)c3ccc(/C=C/c4cnc5ccccc5c4)cc3)cn2C)cn1C | 2.5 µM (≈ 1.65 µg/mL) | 51 | Activity (Nucleic Acid [1]): Active; Activity (Nucleic Acid [2]): Active; Activity (Nucleic Acid [3]): Active; ΔTm (Nucleic Acid [4]): 16 °C
17 | CN(C)CCCNC(=O)c1cc(NC(=O)c2cc(NC(=O)c3ccc(/C=C/c4cnc5ccccc5c4)cc3)cn2C)cn1C | 25 µM (≈ 15.1 µg/mL) | 60 | –
18 | COc1cccc(/C=C/c2ccc(C(=O)Nc3cc(C(=O)Nc4cc(C(=O)NCCO)n(C)c4)n(C)c3)cc2)c1 | inactive | 32 | –
19 | CN/C(=C\[N+](=O)[O-])NCCNC(=O)c1cc(NC(=O)c2cc(NC(=O)c3ccc(/C=C/c4cccc(OC)c4)cc3)cn2C)cn1C | inactive | – | –
